Tests used:
Homo sapiens [1] = species: Homo sapiens; test: Cytotoxicity was evaluated against human MGL-8 B -lymphoblasts (Presence of 10 uM 2'-deoxyguanosine (W/GdR)); assay type: functional; conditions: MGL8
Method in brief: (§1)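 Cell growth measured as [3H]thymidine uptake. Lines kept in RPMI 1640 with 10% heat-inactivated fetal calf serum, L-glutamine and penicillin-streptomycin; assay run in RPMI 1640 plus 10% heat-inactivated horse serum.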

Homo sapiens [2] = species: Homo sapiens; test: Cytotoxicity was evaluated against human MGL-8 B -lymphoblasts (absence of 10 uM 2'-deoxyguanosine (Wo/GdR)); assay type: functional; conditions: MGL8; method in brief: as §1
MOLT-4 [3] = test: Cytotoxicity was evaluated against human MOLT-4 T-lymphoblasts (absence of 10 uM 2'-deoxyguanosine (Wo/GdR)); assay type: functional, cell-based; method in brief: as §1
MOLT-4 [4] = test: Cytotoxicity was evaluated against human MOLT-4 T-lymphoblasts (presence of 10 uM 2'-deoxyguanosine (W/GdR)); assay type: functional, cell-based; method in brief: as §1
[5] = target: T1, Purine nucleoside phosphorylase (Homo sapiens, UniProt P00491); test: Compound was evaluated for 50% inhibition of purine nucleoside phosphorylase activity by was measured by the conversion of [8-14C]-inosine to [8-14C]-hypoxanthine; assay type: functional
T1 sequence (P00491 whole entry): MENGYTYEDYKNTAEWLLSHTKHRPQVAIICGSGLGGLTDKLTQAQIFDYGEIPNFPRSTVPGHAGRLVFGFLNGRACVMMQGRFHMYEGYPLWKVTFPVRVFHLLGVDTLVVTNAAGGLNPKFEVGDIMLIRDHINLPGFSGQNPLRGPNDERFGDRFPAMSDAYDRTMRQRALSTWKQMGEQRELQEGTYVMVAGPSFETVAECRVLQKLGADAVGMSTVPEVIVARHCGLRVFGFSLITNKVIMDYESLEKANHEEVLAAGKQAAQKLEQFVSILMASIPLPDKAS

Structure (SMILES) | IC50 (Homo sapiens [1]) [µM] | IC50 (Homo sapiens [2]) [µM] | IC50 (MOLT-4 [3]) [µM] | IC50 (MOLT-4 [4]) [µM] | IC50 [5] [µM]
Nc1nc2nc(N)sc2c(=O)[nH]1 | > 50 | > 50 | > 50 | > 50 | ~330
Nc1nc(O)c2nc(N)n([C@@H]3O[C@H](CO)[C@@H](O)[C@H]3O)c2n1 | > 500 | > 500 | ~500 | 3.25 | 
Nc1nc2[nH]c(N)nc2c(=O)[nH]1 [8-AMINOGUANINE] | > 500 | > 500 | ~400 | 2.35 | 1.55
Nc1nc2sc(N)nc2c(=O)[nH]1 | > 50 | > 50 | > 50 | > 50 | 142

Reference: ChEMBL document CHEMBL1123538, “Inhibitors of human purine nucleoside phosphorylase. Synthesis, purine nucleoside phosphorylase inhibition, and T-cell cytotoxicity of 2,5-diaminothiazolo[5,4-d]pyrimidin-7(6H)-one and 2,5-diaminothiazolo[4,5-d]pyrimidin-7(6H)-one. Two thio isosteres of 8-aminoguanine” (J Med Chem, 1986)
